Data on 2 molecules can be found in ChEMBL document CHEMBL4715845, “Conjugable A adenosine receptor antagonists for the development of functionalized ligands and their use in fluorescent probes” (Eur J Med Chem, 2020).

The species entered for test [1] is Homo sapiens. Nature of the test: Selectivity ratio of Ki for displacement of [3H]CGS21680 from recombinant human A2AAR expressed in HEK293 cell membranes to Ki for displacement of [125I]AB-MEC from recombinant human A3R expressed in CHO cell membranes.
Test [2] deals with T1, Adenosine receptor A1 (Homo sapiens) (UniProt P30542).
T1 sequence (whole entry): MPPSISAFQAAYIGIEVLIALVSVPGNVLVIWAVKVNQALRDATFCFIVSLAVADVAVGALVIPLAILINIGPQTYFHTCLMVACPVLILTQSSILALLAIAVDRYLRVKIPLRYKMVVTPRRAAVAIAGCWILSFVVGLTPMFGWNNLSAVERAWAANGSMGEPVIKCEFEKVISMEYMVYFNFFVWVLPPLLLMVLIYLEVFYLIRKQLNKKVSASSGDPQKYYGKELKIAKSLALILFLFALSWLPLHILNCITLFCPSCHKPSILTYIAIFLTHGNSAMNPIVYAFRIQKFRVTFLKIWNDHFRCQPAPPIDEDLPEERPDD
Put plainly: Displacement of [3H]R-PIA from recombinant human A1AR expressed in CHO cell membranes at 10 uM relative to control. The gist of the method:
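[3H]R-PIA competition at membranes of CHO cells expressing recombinant human A1AR, with test compound at a single concentration of 10 μM. Adenosine deaminase (3 units/mL) present in the 30 min, 30 °C preincubation and during incubation. Final DMSO ≤2%. Bound radioligand collected on GF/B filters. Reported as % inhibition of specific binding.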

For test [3], the species on record is Homo sapiens. Nature of the test: Selectivity ratio of Ki for displacement of [3H]R-PIA from recombinant human A1AR expressed in CHO cell membranes to Ki for displacement of [125I]AB-MEC from recombinant human A3R expressed in CHO cell membranes. In general terms: Loss of bound radioactivity is the signal in a displacement assay; it reports binding, not function.

For test [4], the species on record is Homo sapiens. Nature of the test: Selectivity ratio of Ki for displacement of [3H]R-PIA from recombinant human A1AR expressed in CHO cell membranes to Ki for displacement of [3H]CGS21680 from recombinant human A2AAR expressed in HEK293 cell membranes.

Where only a bound is given, the exact number is not on record here.

As for `Cn1cc2c(nc(NC(=O)Nc3ccc(CC(=O)O)cc3)n3nc(-c4ccco4)nc23)n1`, the Ratio Ki in test [1] is 7.8; in test [3], > 78; in test [4], > 10. Besides, in test [2], the inhibition is 4%.

As to `Cn1cc2c(nc(NC(=O)CCCc3cn(CCCCCCNC(=O)c4ccc(-c5c6ccc(=N)c(S(=O)(=O)O)c-6oc6c(S(=O)(=O)O)c(N)ccc56)c(C(=O)O)c4)nn3)n3nc(-c4ccco4)nc23)n1`, the Ratio Ki in test [1] worked out at 2.83.

By inhibition is commonly meant the percentage by which the read-out fell short of the control.
